Laboratory results: PubChem BioAssay AID1267 (The Scripps Research Institute Molecular Screening Center, 2008)
The campaign covered roughly 1,200 compounds. About 770 (64%) were called active. So high a share suggests a set chosen from earlier hits. These entries were drawn from the full list. Unmarked numbers belong to inactive results.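 The calls were made as follows: active = percent activation of the STAT3 luciferase reporter above a set limit taken from the earlier primary screen (cut at about 130% in these data); inactive = the rest.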

assay: enhancers of IL-6 STAT3 signaling – U3A cells, luciferase, luminescence, confirmation (AID 1267); conditions: U3A STAT3-luciferase reporter, IL-6 potentiation, at 5.7 µM, hits give high values;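 also: 0% = background signal of medium plus substrate and 100% = median of IL-6 with DMSO wells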
Summary of the method: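 System – U3A STAT3::luc reporter cells · Also added – IL-6 stimulus at 33 ng/mL final · Incubation – 1 h compound pretreatment plus 6 h IL-6 stimulation, 37 °C · Signal – luminescence of luciferase reporter · Measure – percent potentiation relative to IL-6 plus DMSO median · Benchmarks – high control IL-6 plus DMSO wells, media-only background wells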

| Structure (SMILES) | potentiation (% of control) |
| --- | --- |
| COc1cc(-n2c(=S)[nH]c3ccc(C)cc3c2=O)c(Cl)cc1Cl | 129% |
| CCC/C(=N\O)c1c[nH]c2ccccc12 | 143% (active) |
